Measured values from ChEMBL document CHEMBL2203194, “Phenolic compounds from Caesalpinia sappan heartwood and their anti-inflammatory activity” (J Nat Prod, 2012).
Calls of active or inactive are those of the source. The rule behind the calls is not given here.

Columns and labels:
RAW264.7 [1] = assay: Effect on alpha-tubulin protein expression in mouse RAW264.7 cells up to 10 uM pre-treated for 30 mins before LPS challenge for 18 hrs by immunoblot; type: functional, cell-based
Method in brief: (§1)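 Cells pretreated 30 min with compound (0−10 μM), then LPS 1 μg/mL for 18 h. Total lysates in ice-cold Tris-HCl pH 7.5/NP-40 buffer; 50 μg protein per lane by SDS-PAGE, PVDF, skim-milk block, anti-iNOS and anti-α-tubulin antibodies, HRP secondary, ECL. iNOS densitometry normalized to α-tubulin.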

RAW264.7 [2] = assay: Antiinflammatory activity in mouse RAW264.7 cells assessed as reduction of LPS-induced iNOS protein expression pre-treated for 30 mins before LPS challenge for 18 hrs by immunoblot; type: functional, cell-based; method in brief: as §1
RAW264.7 [3] = assay: Cytotoxicity against mouse RAW264.7 cells at 50 uM incubated for 24 hrs in presence of LPS by MTT assay; type: cell-based; details: raw264.7, 24 h
Method in brief: (§2)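 RAW264.7 viability by MTT colorimetric assay after 24 h with compounds at 50 μM, with or without LPS (1 μg/mL).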

RAW264.7 [4] = assay: Cytotoxicity against mouse RAW264.7 cells at 50 uM incubated for 24 hrs in absence of LPS by MTT assay; type: cell-based; details: raw264.7, 24 h; method in brief: as §2
[5] = Antioxidant activity assessed as nitric oxide free radical scavenging activity by UV-visible spectroscopy; type: functional
Method in brief: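 Compounds in DMSO, made up with MeOH, mixed with 10 mM sodium nitroprusside in PBS; room temperature 150 min. Scavenging % = (control − sample)/control × 100, MeOH blank as control; ascorbic acid standard. IC50, mean ± SD of three experiments.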

RAW264.7 [6] = assay: Antiinflammatory activity in mouse RAW264.7 cells assessed as inhibition of LPS-induced TNFalpha production incubated for 24 hrs by ELISA; type: functional, cell-based; details: RAW264.7, 24 h
Method in brief: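 RAW264.7 cells (1 × 10^5 cells/well) stimulated with 1 μg/mL LPS for 24 h with test compounds; TNF-α in culture supernatant quantified by ELISA. IC50 relative to vehicle control; mean ± SD of three repeated experiments. Celastrol positive control.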

RAW264.7 [7] = assay: Antiinflammatory activity in mouse RAW264.7 cells assessed as inhibition of LPS-induced nitric oxide generation incubated for 24 hrs; type: functional, cell-based; details: RAW264.7, 24 h
Method in brief: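 Nitrite in supernatant reacted with Griess reagent (sulfanilamide/phosphoric acid plus naphthylethylenediamine), A540 read, calibrated against NaNO2 standard. IC50 versus vehicle control, mean ± SD of three experiments; celastrol positive control.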

RAW264.7 [8] = assay: Antiinflammatory activity in mouse RAW264.7 cells assessed as reduction of LPS-induced IkappaBalpha resynthesis at 30 uM pre-treated for 30 mins before LPS challenge by immunoblot; type: functional, cell-based
Method in brief: (§3)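 30 min pretreatment of RAW264.7 cells with compound, then LPS (1 μg/mL). Lysis in ice-cold Tris-HCl pH 7.5/NP-40 buffer with protease/phosphatase inhibitors. SDS-PAGE, PVDF transfer, skim-milk block, anti-IκB-α antibody, HRP secondary, ECL detection.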

RAW264.7 [9] = assay: Antiinflammatory activity in mouse RAW264.7 cells assessed as reduction of LPS-induced IkappaBalpha degradation at 30 uM pre-treated for 30 mins before LPS challenge and measured after 5 mins by immunoblot; type: functional, cell-based; method in brief: as §3
RAW264.7 [10] = assay: Antiinflammatory activity in mouse RAW264.7 cells assessed as reduction of LPS-induced IkappaBalpha degradation at 30 uM pre-treated for 30 mins before LPS challenge and measured after 15 mins by immunoblot; type: functional, cell-based; method in brief: as §3
RAW264.7 [11] = assay: Antiinflammatory activity in mouse RAW264.7 cells assessed as reduction of LPS-induced IkappaBalpha degradation at 30 uM pre-treated for 30 mins before LPS challenge and measured after 10 mins by immunoblot; type: functional, cell-based; method in brief: as §3

IC50 [5] [µM]	IC50 (RAW264.7 [6]) [µM]	IC50 (RAW264.7 [7]) [µM]	SMILES	Activity (RAW264.7 [1])	Activity (RAW264.7 [2])	Activity (RAW264.7 [3])	Activity (RAW264.7 [4])	Activity (RAW264.7 [8])	Activity (RAW264.7 [9])	Activity (RAW264.7 [10])	Activity (RAW264.7 [11])
86.2	–	> 50	O=C1COc2cc(O)ccc2-c2cc(O)c(O)cc21 [CAESALPINIAPHENOL C]	–	–	Non-toxic	Non-toxic	–	–	–	–
103	–	> 50	COc1cc(C[C@@]2(O)COc3cc(O)ccc3C2=O)ccc1O [CAESALPINIAPHENOL A]	–	–	Non-toxic	Non-toxic	–	–	–	–
65.3	–	42.4	O=C1c2ccc(O)cc2OC[C@@H]1Cc1ccc(O)c(O)c1	–	–	Non-toxic	Non-toxic	–	–	–	–
96.6	8.3	5.7	O=C1/C(=C/c2ccc(O)c(O)c2)COc2cc(O)ccc21 [SAPPANONE A]	inactive	Dose-dependent effect	Non-toxic	Non-toxic	Active	Active	Active	–
95.5	–	> 50	O=C1/C(=C/c2ccc(O)cc2)COc2cc(O)ccc21	–	–	Non-toxic	Non-toxic	–	–	–	–

The next lines start with the compound.

SMILES	IC50 [5] [µM]	IC50 (RAW264.7 [6]) [µM]	IC50 (RAW264.7 [7]) [µM]	Activity (RAW264.7 [1])	Activity (RAW264.7 [2])	Activity (RAW264.7 [3])	Activity (RAW264.7 [4])	Activity (RAW264.7 [8])	Activity (RAW264.7 [9])	Activity (RAW264.7 [10])	Activity (RAW264.7 [11])
O=Cc1ccc(O)cc1O[C@H](O)c1ccc(O)c(O)c1 [CAESALPINIAPHENOL D]	113	> 50	12.2	inactive	Dose-dependent effect	Non-toxic	Non-toxic	–	–	–	–
CC1=C(O)C(=O)C=C2C1=CC=C1[C@@]2(C)CC[C@@]2(C)[C@@H]3C[C@](C)(C(=O)O)CC[C@]3(C)CC[C@]12C [CELASTROL]	–	0.8	–	–	–	–	–	–	–	–	–
O=C1C=C[C@]23CC(COC2=C1)Cc1cc(O)c(O)cc13	157	–	> 50	–	–	Non-toxic	Non-toxic	–	–	–	–
COc1ccc(-c2oc3cc(O)cc(O)c3c(=O)c2O)cc1OC	85.3	–	35	–	–	Non-toxic	Non-toxic	–	–	–	–
COc1cc(O)c2c(=O)c(OC)c(-c3ccc(O)c(O)c3)oc2c1	103	5.8	3.5	inactive	Dose-dependent effect	Non-toxic	Non-toxic	Active	–	Active	Active
O=C1c2ccc(O)cc2OC[C@]1(O)Cc1ccc(O)cc1	117	–	> 50	–	–	Non-toxic	Non-toxic	–	–	–	–
O=C1OCC=C1C[C@@]1(O)COc2cc(O)ccc2C1=O [CAESALPINIAPHENOL B]	95.6	–	> 50	–	–	Non-toxic	Non-toxic	–	–	–	–
O=C1O[C@H]([C@@H](O)CO)C(O)=C1O [ASCORBIC ACID]	0.71	–	–	–	–	–	–	–	–	–	–
